S1P4 agonist = human S1P4 receptor agonism. actives 0.35% (n = 220,000). S1P4-expressing cell line, agonist reporter assay. O95977. activation, % at 4.98 µM. AID 1509; in the data active means activation above about 11%;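 further: 0% = DMSO vehicle and 100% = reference agonist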
NPY Y2 blocker = blocks the human neuropeptide Y Y2 receptor; NPY-Y2 expressing cells, antagonist mode; P49146; actives 0.99% (n = 140,000); inhibition, % at 2.7 µM; in the data active means inhibition above about 17%;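 further: 0% = vehicle with agonist challenge and 100% = reference antagonist with challenge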
NPY Y1 blocker = antagonists of human neuropeptide Y receptor Y1; HEK293-CNG Y1 cells, membrane potential fluorescence; NPY at EC95, then isoproterenol; actives 1% (n = 200,000); AID 1040; inhibition, % at 3.6 µM;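 active means inhibition above the campaign mean inhibition of all tested compounds plus 3 SD, cut at about 20% in these data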;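 further: 0% = DMSO wells given NPY plus isoproterenol and 100% = isoproterenol alone without NPY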
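Material: HEK293 cells co-expressing NPY Y1 receptor and cyclic-nucleotide gated channel. Timing: compound incubation 1 h at room temperature, readout 45 min post-stimulation. Signal: fluorescence, membrane potential probe.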
NPY-Y2 PAM-ag = potentiators or agonists of human neuropeptide Y receptor Y2; P49146; cells expressing NPY-Y2, potentiator/agonist read-out; activation, % at 3.6 µM; actives 0.45% (n = 220,000); AID 1359; in the data active means activation above about 27%;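 further: cells stimulated with NPY near EC25 plus isoproterenol at EC100; 0% = vehicle plus submaximal agonist and 100% = vehicle plus saturating agonist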
S1P4 antagonist = human S1P4 receptor antagonism | O95977 | S1P4-expressing cells, antagonist mode, reporter read-out | inhibition, % at 4.98 µM | actives 0.26% (n = 220,000); in the data active means inhibition above about 29%;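 further: 0% = wells stimulated with agonist and 100% = vehicle wells without agonist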
NPY-Y1 PAM-ag = human NPY-Y1 potentiation or agonism, primary screen | P25929 | NPY-Y1 expressing cells, potentiator/agonist activation | activation, % at 3.6 µM | actives 0.37% (n = 220,000); in the data active means activation above about 33%, passing the limit was not always enough;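 further: cells stimulated with NPY at EC10 then isoproterenol at EC100; 0% = low agonist plus stimulus and 100% = saturating agonist plus stimulus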
S1P4 ag conf = human S1P4 agonism, confirmation. shares compounds with S1P4 agonist. S1P4 agonist cell-based reporter assay. activation, % at 4.98 µM. actives 7% (n = 740). AID 1523; in the data active means activation above about 12%;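 further: 0% = vehicle and 100% = full reference agonist response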
S1P1 agonist = counter-screen for S1P4 agonists: agonists of human S1P1; shares compounds with S1P4 agonist; S1P1 agonist cell-based assay, activation; activation, % at 4.98 µM; actives 4% (n = 740); in the data active means activation above about 21%;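 further: 0% = vehicle wells and 100% = reference agonist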
Target sequence (P21453 whole entry, looked up): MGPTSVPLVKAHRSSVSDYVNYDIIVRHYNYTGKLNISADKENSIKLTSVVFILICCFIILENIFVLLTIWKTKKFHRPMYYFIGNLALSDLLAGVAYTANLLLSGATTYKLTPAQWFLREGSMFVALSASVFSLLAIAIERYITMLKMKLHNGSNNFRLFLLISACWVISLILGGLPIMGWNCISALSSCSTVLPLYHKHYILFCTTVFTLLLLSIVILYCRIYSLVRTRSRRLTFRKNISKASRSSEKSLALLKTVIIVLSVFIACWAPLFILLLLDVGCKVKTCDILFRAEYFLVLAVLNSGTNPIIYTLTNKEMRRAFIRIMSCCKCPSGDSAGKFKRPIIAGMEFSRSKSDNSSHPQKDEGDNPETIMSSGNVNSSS
An asterisk follows results filed as active; x = no result shown. A selection: hits, their analogues and other compounds. The true share with any hit is near 2.4%.

SMILES | S1P4 agonist | NPY Y2 blocker | NPY Y1 blocker | NPY-Y2 PAM-ag | S1P4 antagonist | NPY-Y1 PAM-ag | S1P4 ag conf | S1P1 agonist
Cc1ccc(-c2csc(/C(C#N)=C(\O)CCl)n2)cc1 | 20* | x | -1 | -2 | -23 | -3 | -3 | -5
CC(NCc1cccs1)C(=O)NC1CCCCC1 (configuration not stated) | 0 | x | -2 | -4 | 12 | 14 | x | x
Cc1ccc(S(=O)(=O)Nc2ccccc2C(=O)Nc2nc(-c3ccc(F)cc3)cs2)cc1 | 1 | 2 | 14 | 16 | -10 | 8 | x | x
Cc1cccc(OCC(=O)Nc2ncn[nH]2)c1C | 24* | x | x | 5 | -20 | 24 | -3 | -4
COC(=O)CNC(=O)c1cccc(-c2ccc(OC)cc2)c1 | 1 | x | 8 | 2 | 8 | -1 | x | x
CC(C)CC(=O)Nc1ccc(-c2nnn(CC(=O)NCc3ccco3)n2)cc1 | 14* | x | -2 | 3 | -4 | 14 | -2 | -5
CCCOc1ccc(C2C(C(=O)OC)=CN(CCOC)C=C2C(=O)OC)cc1 | 12* | 9 | 9 | -7 | -31 | -10 | 1 | 10
CCN(CC)S(=O)(=O)c1cc(NC(=O)CNc2c(C)n(C)n(-c3ccccc3)c2=O)ccc1C | 3 | x | 0 | -7 | 2 | 5 | x | x
CCN(CC)c1ccc2c(C)c(Cl)c(=O)oc2c1 | 16* | x | 4 | -17 | -4 | -2 | 8 | 9
Cc1c(C)c2cc(Cl)c(O)c(CN3CCN(C)CC3)c2oc1=O | 15* | 1 | -2 | -4 | -2 | 27 | -1 | -5
COc1ccc(C)cc1NC(=O)c1cnc2n(c1=O)CCS2 | 17* | -2 | -3 | -2 | -18 | -17 | -2 | -1
C=COCCn1c(-c2nonc2N)nc2ccccc21 | -1 | 10 | 11 | -2 | 7 | -7 | x | x
COc1ccc(O)c(C2=Nc3ccccc3N=C(c3ccco3)C2)c1 | 69* | 9 | 3 | 7 | -12 | -16 | -3 | 3
CNC(=O)c1[nH]cnc1C(=O)N[C@@H](Cc1ccccc1)C(=O)OCc1ccccc1 | 23* | x | -4 | 20 | -26 | 23 | 56* | 38*
CC(=O)c1sc(NC(=O)C=C(C)C)nc1C | 0 | 0 | -1 | 19 | -4 | 12 | x | x
COc1cccc(NC(C(=O)Nc2cccc(C(C)=O)c2)c2ccccc2)c1 (configuration not stated) | 14* | 0 | 9 | 5 | -15 | -7 | -2 | 2
CC(=O)N=c1c(C#N)cc2c(=O)n3ccccc3nc2n1CCCOC(C)C | 16* | x | x | 8 | -22 | -3 | 4 | 1
COc1ccc(NC(=O)CSc2nc(C)cs2)c(OC)c1 | 74* | x | 0 | 0 | 5 | 1 | -3 | 1
O=C1OC(c2ccccc2)/C(=C(/O)c2ccc(Cl)cc2)C1=O (configuration not stated) | -1 | 5 | -4 | 2 | 7 | -29 | x | x
CCOc1ccc(CC(=O)NNC(=S)NC)cc1Br | 1 | x | x | 8 | -13 | 14 | x | x
Cn1c(CNc2nc3ccccc3n2CCN2CCCCC2)nc2ccccc21 | -1 | 6 | 7 | -16 | -6 | -44 | x | x
N#CC1=C(N)Oc2n[nH]c(-c3ccncc3)c2C1c1ccsc1 (configuration not stated) | -3 | 4 | -2 | -8 | 10 | -13 | x | x
CCNC(=S)N(CCc1cccc(C)c1)Cc1cc2cc(OC)c(OC)cc2[nH]c1=O | 51* | 1 | -3 | -7 | -2 | -16 | -1 | -4
O=C(N/N=C/c1cccn1-c1ccc([N+](=O)[O-])cc1)c1cccnc1 | -1 | x | x | 4 | 4 | -44 | x | x
O=C(N/C(=C/c1ccc(Br)cc1)C(=O)N1CCCC1)c1cccs1 | 13* | x | 1 | 14 | -2 | -8 | -2 | -1
SMILES | S1P4 agonist | NPY Y2 blocker | NPY Y1 blocker | NPY-Y2 PAM-ag | S1P4 antagonist | NPY-Y1 PAM-ag | S1P4 ag conf | S1P1 agonist
Cc1ccc(C(=O)NCCc2nnc3ccc(SCC(=O)Nc4c(C)cc(C)cc4C)nn23)cc1 | 13* | 1 | 0 | -12 | -13 | -2 | -1 | -3
Cc1ccccc1C1=Nn2c(nnc2-c2ccco2)SC1 | 0 | x | x | -9 | -22 | 5 | x | x
CC1Cn2c(nnc2-c2ccccc2O)S1 (configuration not stated) | -4 | 2 | -2 | 2 | 1 | -4 | x | x
CC(C)CCNC(=O)C(=O)NC1CCCC1 | 57* | 13 | 5 | -4 | 14 | -18 | -2 | -1
CC(C)CNS(=O)(=O)c1ccc(S(=O)(=O)N2CCC3(CC2)OCCO3)cc1 | 16* | -1 | 0 | 3 | -8 | 8 | -1 | -5
CCN(CC)S(=O)(=O)c1ccc(C(=O)NNc2nc(-c3ccccc3)c3cc(Br)ccc3n2)cc1 | 13* | -2 | -5 | 15 | -11 | -29 | -2 | 3
CC(=O)OCC1(C)CN(c2ccccc2)N(C(=O)c2ccc(C(C)(C)C)cc2)C1=O (configuration not stated) | 25* | x | 4 | 4 | 3 | -7 | -2 | -5
COc1ccc2[nH]cc(CCNS(=O)(=O)c3ccc(C)cc3)c2c1 | 0 | x | x | -12 | -2 | -21 | x | x
CC(=O)c1cc2ccc(O)cc2oc1=O | 104* | x | x | -13 | -59 | -2 | 45* | 66*
COc1cc2c(cc1OC)CN(C(=S)Nc1ccc(C)cc1C)CC2 | 2 | 2 | -1 | 10 | -14 | 6 | x | x
O=C(COC(=O)c1ccc(NS(=O)(=O)c2cccs2)cc1O)NCc1ccccc1 | 0 | x | 1 | -9 | -16 | 3 | x | x
Cc1cc(C)c(OCCCCN2CCC(C)CC2)c(Br)c1 | -1 | x | 15 | -15 | 8 | -15 | x | x
CNC(=O)CSc1nnc(-c2cccc(S(=O)(=O)N3CCOCC3)c2)n1-c1ccc(F)cc1 | -1 | 2 | -4 | 5 | -19 | -4 | x | x
CCOc1ccc(S(=O)(=O)NCc2ccccc2)cc1C(N)=O | 11* | x | 0 | -4 | 0 | 0 | -2 | 0
Cc1ccc(Cl)cc1N1CCN(CC(O)COC(C)C)CC1 (configuration not stated) | 0 | x | x | -13 | -5 | 2 | x | x
COc1ccc2c(c1)CCCC21NC(=O)NC1=O (configuration not stated) | -2 | 0 | 2 | 9 | 4 | 2 | x | x
Cc1cc(-n2c(=O)c(C#N)cc3c(=O)n4ccccc4nc32)no1 | 28* | 5 | -2 | 8 | -74 | 9 | 20* | 34*
CC(C)n1c(=NC(=O)c2ccco2)c(C#N)cc2c(=O)n3ccccc3cc21 | 12* | 4 | 14 | 4 | -30 | 10 | 0 | 9
CCOC(=O)c1c(C)n(C)c2ccc(O)c(CN3CCN(C)CC3)c12 | 1 | 4 | 5 | -2 | -4 | -13 | x | x
